The values that follow come from ChEMBL document CHEMBL4041463, “Pyrazolo[1,5-a]pyridine-3-carboxamide hybrids: Design, synthesis and evaluation of anti-tubercular activity” (Eur J Med Chem, 2017).

In brackets after ≈: the same amount, converted by molar mass.

What all share (type): functional
The test system of test [1] is Mycobacterium tuberculosis. Briefly: Antitubercular activity against Mycobacterium tuberculosis H37Ra harboring pTYOK in UAIRa broth culture assessed as concentration required to reduce relative luminescence unit to <10% measured after 4 days by autoluminescence assay. Particulars: 96 h.
Test [2] concerns Mycobacterium tuberculosis. Briefly: Antitubercular activity against rifampicin resistant Mycobacterium tuberculosis H37Rv harboring rpoB S522L mutant after 5 days. Summed up:
(§1)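 Ten-point two-fold DMSO dilutions in 7H9-Tw-OADC, final DMSO 2%, top concentration 200 µM. Incubated 5 days; growth read as OD590. Controls: medium/DMSO background, 100 µM rifampicin, DMSO-only, plus rifampicin dose-response. Gompertz fit of % growth; MIC taken as onset of zero growth. Plate acceptance: OD590 >0.2 in maximum-growth wells and rifampicin MIC within 3-fold of expected.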

For test [3], the system named is Mycobacterium tuberculosis. The test is described as follows: Antitubercular activity against isoniazid resistant Mycobacterium tuberculosis H37Rv harboring KAtG Y155 deletion mutant after 5 days. The essentials: as §1
Test [4] has as its system Mycobacterium tuberculosis. The test is described as follows: Antitubercular activity against rifampicin resistant Mycobacterium tuberculosis ATCC 35828 after 5 days. The following applies: ATCC 35828, 120 h. The essentials:
as §1

Test [5] concerns Mycobacterium tuberculosis. Briefly: Antitubercular activity against isoniazid resistant Mycobacterium tuberculosis ATCC 35822 after 5 days. Particulars: ATCC 35822, 120 h. Summed up: as §1
Test [6] has as its system Mycobacterium tuberculosis. Briefly: Antitubercular activity against fluoroquinolone resistant Mycobacterium tuberculosis H37Rv harboring gyrB D94N mutant after 5 days. Summed up:
as §1

In general, MIC refers to the least concentration at which growth counts as inhibited. On to `CCc1nn2ccc(Cl)cc2c1C(=O)NCc1ccc(-c2ccc(OC(F)(F)F)cc2)nc1`, for which the MIC in test [1] stood at 0.1 µg/mL (≈ 0.211 µM).
Same read-out and setting: to `Cc1ccn2nc(C)c(C(=O)NCc3ccc(N4CCC(Oc5ccc(OC(F)(F)F)cc5)CC4)cc3)c2c1` belongs 0.03 µg/mL (≈ 0.0557 µM); to `CCc1nn2ccc(Cl)cc2c1C(=O)NC/C=C(\C)CCC=C(C)C`, 0.3 µg/mL (≈ 0.834 µM).
As for `C[C@H]1COc2c(N3CCN(C)CC3)c(F)cc3c(=O)c(C(=O)O)cn1c23.C[C@H]1COc2c(N3CCN(C)CC3)c(F)cc3c(=O)c(C(=O)O)cn1c23.O` [LEVOFLOXACIN], the minimal inhibitory concentration (MIC) in test [2] was 0.37 µg/mL; in test [3] it was 0.44 µg/mL; in test [4], 0.63 µg/mL; in test [5], 0.59 µg/mL; in test [6], 10 µg/mL.
For `CCc1nn2ccc(Cl)cc2c1C(=O)NC[C@H]1CN(c2ccc(N3CCOCC3)c(F)c2)C(=O)O1`, the MIC in test [1] was over 10 µg/mL.
As for `CO[C@H]1/C=C/O[C@@]2(C)Oc3c(C)c(O)c4c(O)c(c(/C=N/N5CCN(C)CC5)c(O)c4c3C2=O)NC(=O)/C(C)=C\C=C\[C@H](C)[C@H](O)[C@@H](C)[C@@H](O)[C@@H](C)[C@H](OC(C)=O)[C@@H]1C` [RIFAMPIN], the MIC in test [2] was 0.42 µg/mL (≈ 0.51 µM); in test [3], 0.016 µg/mL (≈ 0.0194 µM); in test [4] it was over 41 µg/mL; in test [5] it was 0.007 µg/mL (≈ 0.00851 µM); in test [1], 0.03 µg/mL (≈ 0.0365 µM); in test [6], 0.017 µg/mL (≈ 0.0207 µM).
Turning to `CCc1nn2ccc(Cl)cc2c1C(=O)NCC1CCN(CC23CC4CC(CC(C4)C2)C3)CC1`, the MIC in test [1] is 3 µg/mL (≈ 6.4 µM).
Still for that read-out and setting: to `Cc1ccn2nc(C)c(C(=O)NCc3ccc(OC(F)(F)F)cc3)c2c1` belongs 3 µg/mL (≈ 8.26 µM).
Regarding `NNC(=O)c1ccncc1` [ISONIAZID], the MIC was 0.056 µg/mL (≈ 0.408 µM) in test [2]; over 27 µg/mL in test [3]; 0.11 µg/mL (≈ 0.802 µM) in test [4]; over 27 µg/mL in test [5]; 0.41 µg/mL (≈ 2.99 µM) in test [1]; 0.088 µg/mL (≈ 0.642 µM) in test [6].
